Assays:
Assay type in all cases: functional
HL-60(TB) = experiment: Growth inhibition of human HL-60(TB) cells at 10 uM after 48 hrs by coulter counting; conditions: HL-60, 48 h, read-out: GI
In short: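 Test compound was dissolved in DMSO and diluted in phosphate-buffered saline to a final DMSO level below 1%. Dilutions were plated in duplicate with cell culture at 6 × 10⁴ cells/ml. Vehicle controls held PBS and DMSO at matching dilutions. Incubation was at 37 °C, humidified, under 5% CO₂. Data were reported as percent growth of treated cells.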

RPMI-8226 = experiment: Growth inhibition of human RPMI8226 cells at 10 uM after 48 hrs by coulter counting; conditions: RPMI-8226, 48 h, read-out: GI
In short: (§1)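 Single-dose primary screen across the full NCI 60-cell-line panel. Stocks were made in DMSO and diluted in PBS to a final DMSO below 1%. Cultures at 6 × 10⁴ cells/ml were run in duplicate wells alongside PBS/DMSO vehicle controls at 37 °C in humidified 5% CO₂. Data were expressed as percent growth of treated cells.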

DU-145 = experiment: Growth inhibition of human DU145 cells at 10 uM after 48 hrs by coulter counting; conditions: DU-145, 48 h, read-out: GI; in short: as §1
MOLT-4 = experiment: Growth inhibition of human MOLT4 cells at 10 uM after 48 hrs by coulter counting; conditions: MOLT-4, 48 h, read-out: GI; in short: as §1
A498 = experiment: Growth inhibition of human A498 cells at 10 uM after 48 hrs by coulter counting; conditions: A498, 48 h, read-out: GI; in short: as §1
NCI-H226 = experiment: Growth inhibition of human NCI-H226 cells at 10 uM after 48 hrs by coulter counting; conditions: NCI-H226, 48 h, read-out: GI; in short: as §1
MCF7 = experiment: Growth inhibition of human MCF7 cells at 10 uM after 48 hrs by coulter counting; conditions: MCF7, 48 h, read-out: GI; in short: as §1
T47D = experiment: Growth inhibition of human T47D cells at 10 uM after 48 hrs by coulter counting; conditions: read-out: GI
In short: (§2)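 Single-dose screen in the NCI 60 human tumor cell line panel (nine subpanels). Compounds dissolved in DMSO and diluted in phosphate buffered saline, keeping final DMSO below 1%. Added in duplicate wells to cells at 6 × 10⁴ cells/ml. Controls held PBS and DMSO at matching dilutions. Incubated at 37 °C, humidified, 5% CO₂. Reported as percent growth of treated cells.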

U-251 = experiment: Growth inhibition of human U251 cells at 10 uM after 48 hrs by coulter counting; conditions: U-251, 48 h, read-out: GI; in short: as §2
ACHN = experiment: Growth inhibition of human ACHN cells at 10 uM after 48 hrs by coulter counting; conditions: read-out: GI; in short: as §1
MDA-MB-435 = experiment: Growth inhibition of human MDA-MB-435 cells at 10 uM after 48 hrs by coulter counting; conditions: MDA-MB-435, 48 h, read-out: GI; in short: as §1
IGROV-1 = experiment: Growth inhibition of human IGROV1 cells at 10 uM after 48 hrs by coulter counting; conditions: IGROV-1, 48 h, read-out: GI; in short: as §1
NCI-H522 = experiment: Growth inhibition of human NCI-H522 cells at 10 uM after 48 hrs by coulter counting; conditions: NCI-H522, 48 h, read-out: GI; in short: as §1
M14 = experiment: Growth inhibition of human M14 cells at 10 uM after 48 hrs by coulter counting; conditions: M14, 48 h, read-out: GI; in short: as §1
SK-MEL-2 = experiment: Growth inhibition of human SK-MEL-2 cells at 10 uM after 48 hrs by coulter counting; conditions: SK-MEL-2, 48 h, read-out: GI; in short: as §1
NCI-H23 = experiment: Growth inhibition of human NCI-H23 cells at 10 uM after 48 hrs by coulter counting; conditions: NCI-H23, 48 h, read-out: GI; in short: as §1
OVCAR-4 = experiment: Growth inhibition of human OVCAR4 cells at 10 uM after 48 hrs by coulter counting; conditions: OVCAR-4, 48 h, read-out: GI; in short: as §1
SNB-75 = experiment: Growth inhibition of human SNB75 cells at 10 uM after 48 hrs by coulter counting; conditions: SNB-75, 48 h, read-out: GI; in short: as §1
K562 = experiment: Growth inhibition of human K562 cells at 10 uM after 48 hrs by coulter counting; conditions: K562, 48 h, read-out: GI; in short: as §1
LOX IMVI = experiment: Growth inhibition of human LOXIMVI cells at 10 uM after 48 hrs by coulter counting; conditions: read-out: GI; in short: as §1
NCI/ADR-RES = experiment: Growth inhibition of human NCI/ADR-RES cells at 10 uM after 48 hrs by coulter counting; conditions: read-out: GI; in short: as §1
SF-268 = experiment: Growth inhibition of human SF268 cells at 10 uM after 48 hrs by coulter counting; conditions: SF-268, 48 h, read-out: GI; in short: as §1
SK-MEL-5 = experiment: Growth inhibition of human SK-MEL-5 cells at 10 uM after 48 hrs by coulter counting; conditions: SK-MEL-5, 48 h, read-out: GI; in short: as §1
SF-295 = experiment: Growth inhibition of human SF295 cells at 10 uM after 48 hrs by coulter counting; conditions: SF-295, 48 h, read-out: GI; in short: as §1
UACC-257 = experiment: Growth inhibition of human UACC257 cells at 10 uM after 48 hrs by coulter counting; conditions: UACC-257, 48 h, read-out: GI; in short: as §2
BT-549 = experiment: Growth inhibition of human BT549 cells at 10 uM after 48 hrs by coulter counting; conditions: BT-549, 48 h, read-out: GI; in short: as §1
[1] = Growth inhibition of human NCI-322M cells at 10 uM after 48 hrs by coulter counting; conditions: read-out: GI; in short: as §1
SNB-19 = experiment: Growth inhibition of human SNB19 cells at 10 uM after 48 hrs by coulter counting; conditions: SNB-19, 48 h, read-out: GI; in short: as §1
UO-31 = experiment: Growth inhibition of human UO31 cells at 10 uM after 48 hrs by coulter counting; conditions: UO-31, 48 h, read-out: GI; in short: as §2
HCC 2998 = experiment: Growth inhibition of human HCC2998 cells at 10 uM after 48 hrs by coulter counting; conditions: HCC 2998, 48 h, read-out: GI; in short: as §1
A549 = experiment: Growth inhibition of human A549 cells at 10 uM after 48 hrs by coulter counting; conditions: A549, 48 h, read-out: GI; in short: as §1
KM12 = experiment: Growth inhibition of human KM12 cells at 10 uM after 48 hrs by coulter counting; conditions: KM12, 48 h, read-out: GI; in short: as §1
SK-MEL-28 = experiment: Growth inhibition of human SK-MEL-28 cells at 10 uM after 48 hrs by coulter counting; conditions: SK-MEL-28, 48 h, read-out: GI; in short: as §1
EKVX = experiment: Growth inhibition of human EKVX cells at 10 uM after 48 hrs by coulter counting; conditions: read-out: GI; in short: as §1
CCRF-CEM = experiment: Growth inhibition of human CCRF-CEM cells at 10 uM after 48 hrs by coulter counting; conditions: read-out: GI; in short: as §1
CAKI-1 = experiment: Growth inhibition of human Caki1 cells at 10 uM after 48 hrs by coulter counting; conditions: CAKI-1, 48 h, read-out: GI; in short: as §1
HT-29 = experiment: Growth inhibition of human HT-29 cells at 10 uM after 48 hrs by coulter counting; conditions: HT-29, 48 h, read-out: GI; in short: as §1
HCT-116 = experiment: Growth inhibition of human HCT116 cells at 10 uM after 48 hrs by coulter counting; conditions: HCT-116, 48 h, read-out: GI; in short: as §1
UACC-62 = experiment: Growth inhibition of human UACC62 cells at 10 uM after 48 hrs by coulter counting; conditions: UACC-62, 48 h, read-out: GI; in short: as §2

Compound: COc1cc(/C=C2\CCCC3=C2N=C2SC=C(C)N2C3c2cc(OC)c(OC)c(OC)c2)cc(OC)c1OC (centres undefined)
- inhibition of growth at 10 µM (HL-60(TB)): > 10%
- inhibition of growth at 10 µM (RPMI-8226): > 10%
- inhibition of growth at 10 µM (DU-145): > 10%
- inhibition of growth at 10 µM (MOLT-4): > 10%
- inhibition of growth at 10 µM (A498): > 10%
- inhibition of growth at 10 µM (NCI-H226): > 10%
- inhibition of growth at 10 µM (MCF7): > 10%
- inhibition of growth at 10 µM (T47D): > 10%
- inhibition of growth at 10 µM (U-251): > 10%
- inhibition of growth at 10 µM (ACHN): > 10%
- inhibition of growth at 10 µM (MDA-MB-435): > 10%
- inhibition of growth at 10 µM (IGROV-1): > 10%
- inhibition of growth at 10 µM (NCI-H522): > 10%
- inhibition of growth at 10 µM (M14): > 10%
- inhibition of growth at 10 µM (SK-MEL-2): > 10%
- inhibition of growth at 10 µM (NCI-H23): > 10%
- inhibition of growth at 10 µM (OVCAR-4): > 10%
- inhibition of growth at 10 µM (SNB-75): > 10%
- inhibition of growth at 10 µM (K562): > 10%
- inhibition of growth at 10 µM (LOX IMVI): > 10%
- inhibition of growth at 10 µM (NCI/ADR-RES): > 10%
- inhibition of growth at 10 µM (SF-268): > 10%
- inhibition of growth at 10 µM (SK-MEL-5): > 10%
- inhibition of growth at 10 µM (SF-295): > 10%
- inhibition of growth at 10 µM (UACC-257): > 10%
- inhibition of growth at 10 µM (BT-549): > 10%
- inhibition of growth at 10 µM [1]: > 10%
- inhibition of growth at 10 µM (SNB-19): > 10%
- inhibition of growth at 10 µM (UO-31): 20%
- inhibition of growth at 10 µM (HCC 2998): > 10%
- inhibition of growth at 10 µM (A549): > 10%
- inhibition of growth at 10 µM (KM12): > 10%
- inhibition of growth at 10 µM (SK-MEL-28): > 10%
- inhibition of growth at 10 µM (EKVX): > 10%
- inhibition of growth at 10 µM (CCRF-CEM): > 10%
- inhibition of growth at 10 µM (CAKI-1): > 10%
- inhibition of growth at 10 µM (HT-29): > 10%
- inhibition of growth at 10 µM (HCT-116): > 10%
- inhibition of growth at 10 µM (UACC-62): > 10%
